# PKA-R2B activ – activators of human PKA-R2B complex | P22694+P31323 | PKA-R2B holoenzyme dissociation, Cy5-IP20 fluorescence polarization; R2B truncated from residue 108, S112A mutant; 0% DMSO only, 100% 113 µM cGMP | activation, % at 11.4 µM | 0.079% of 340,000 active;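 active means activation above a cutoff set at the mean over all compounds plus 3 SD, cut at about 18% in these data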;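 further: higher means more holoenzyme dissociation and a rise in polarization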
# Cardio protect – modulators protecting cardiomyocytes from myocardial damage. protection from H2O2 cell death, % at 20 µM. AID 588492. 0.63% of 360,000 active. H9c2 cardiomyocytes, H2O2 injury protection, ATPLite, 2 h;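 active means compounds giving at least 50% protection of heart cells from peroxide-induced death in the single-dose screen, raw or plate-pattern-corrected value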;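 further: 0% = DMSO wells with peroxide and 100% = DMSO wells without peroxide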
# PKA-R1A activ – PKA-R1A complex activation | activation, % at 11.4 µM | P00514+P68181 | PKA-R1A dissociation, Cy5-IP20 fluorescence polarization; scaled: DMSO 0%, 113 µM cGMP 100% | 0.083% of 340,000 active;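 active means percent activation above the mean of all tested compounds plus 3 SD, cut at about 19% in these data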;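 further: higher means more PKAc released from R1A so a rise in polarization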
# Tb MetRS inh – Trypanosoma brucei MetRS inhibition; 0.4% of 360,000 active; AID 624268; purified T. brucei MetRS, ATP depletion, Kinase-Glo luminescence; inhibition, % at 11.9 µM;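 active means inhibition above a per-plate cutoff of the control wells' mean inhibition plus 3 SD, cut at about 5.5% in these data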;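 further: 0% = DMSO wells median and 100% = median of wells with control inhibitor compound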
#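 Measured by: Kinase-Glo luciferase luminescence reporting remaining unconsumed ATP. Material: purified T. brucei MetRS enzyme. Doses: 11.9 µM compound single dose, 0.9% DMSO. Medium: HEPES buffer containing pyrophosphatase, BSA, spermine, DTT. Times: 15 min preincubation, 2 h reaction, all 25 °C. Reagent: methionine, ATP and bulk E. coli tRNA.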
# Rin1-Abl PPI inh – blocks binding of human Rin1 to Abl | P00519+Q13671 | TR-FRET Rin1/Abl binding, biochemical | inhibition, % at 7.35 µM | 0.4% of 360,000 active | AID 588664; in the data active means inhibition above about 5%, passing the limit was not always enough
# Rin1 Abl conf – Rin1-Abl interaction inhibition confirmation | inhibition, % at 7.35 µM | shares compounds with Rin1-Abl PPI inh | 49% of 1,300 active | TR-FRET Rin1-Abl binding, purified proteins
# GFP quench-1 – counter-screen for Rin1-Abl inhibitors: GFP fluorescence quenchers | inhibitors/quenchers counterscreen | shares compounds with Rin1-Abl PPI inh | inhibition, % at 6.75 µM | 8.5% of 1,300 active;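 further: ABL1-eGFP fusion protein alone without its partner RIN1-SBP; 0% = protein with vehicle and 100% = wells lacking protein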
# GFP quench dose – GFP fluorescence interference dose response; shares compounds with Rin1-Abl PPI inh; 230 tested, under 10 active; IC50, µM; GFP fluorescence interference/quenching counterscreen; call rule not given here;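 further: ABL1-eGFP fusion protein alone without its RIN1 binding partner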
# GFP quench-2 – GFP quenching artifact for Rin1-Abl inhibitor hits. shares compounds with Rin1-Abl PPI inh. GFP fluorescence quenching counterscreen, biochemical. IC50, µM. 25 tested, under 10 active. AID 602397; call rule not given here
# Active calls of the source: *; . = no result given. Shown are actives, neighbours in structure and some others; about 1.5% of the full set was active somewhere. Unless noted, no stated cut-off is given here; in the data, active means inhibition above about 6.5%; inactive means the rest.
SMILES,PKA-R2B activ,Cardio protect,PKA-R1A activ,Tb MetRS inh,Rin1-Abl PPI inh,Rin1 Abl conf,GFP quench-1,others
O=S(=O)(c1ccc(OC(F)(F)F)cc1)N1CCCC(N2CCOCC2)C1 (stereo unspecified),-11,-4,-20,0,1,.,.,
CC(=O)Nc1cc(-c2ccc(F)cc2)cn2c(-c3ccc(F)cc3)cnc12,.,2,.,0,-3,.,.,
C#CCOCCOCCOCCNc1nc(N2CCN(C(=O)CCCCCCCCCCNC(=O)Cn3cc(CCCCCN)nn3)CC2)nc(N2CCN(C(=O)CCCCCCCCCCNC(=O)[C@H](CO)n3cc(CCCCCN)nn3)CC2)n1,4,-3,6,0,5,.,.,
Cc1cccc(N(CC(=O)NC(C)(C)C)C(=O)CS(=O)CC(=O)Nc2ccc3c(c2)OCO3)c1 (stereo unspecified),-2,11,3,0,1,.,.,
C=CCNC(=O)c1ccc(-c2nc(-c3ccccc3)cs2)cc1,4,-7,-7,1,2,.,.,
Cc1ccc(Nc2nc3ccccc3s2)c(C)c1,-19,-12,-17,0,6.9*,0,0,
O=C(NCCOc1nc(N2CCOCC2)nc(N2CCOCC2)n1)Nc1ccccc1,6,4,2,-1,6.9*,2,-2,
CC(=O)Oc1ccc2c(=O)c(Oc3ccccc3)coc2c1OC(C)=O,-12,38,-18,0,5.5*,1,4,
O=C(NC1CCCC1)c1ccc(CS(=O)Cc2ccccc2Cl)o1 (stereo unspecified),10,-1,4,0,18*,0,0,
COc1cc(-c2nnc(COC(=O)c3ccc(C)o3)o2)cc(OC)c1OC,4,11,3,0,2,.,.,
Cc1cc(NC(=O)CC(C)(C)C)nc2c1c(=O)oc1ccccc12,2,5,-3,0,1,.,.,
CCOC(=O)c1c(C)c(C(=O)N2CCN(C(=O)c3ccco3)CC2)c(C)n1C,-2,1,10,-1,0,.,.,
CC(NC(=O)COC(=O)c1cccc(S(=O)(=O)N2CCCC2)c1)c1ccccc1 (stereo unspecified),-5,1,0,0,7,.,.,
CCOC(=O)N1CCC(Nc2cc(C)nc3c(-c4ccccc4OC)c(C)nn23)CC1,-13,-4,-6,-1,6.2*,3,-1,
Oc1ccc(C[C@H]2CNC(=S)N2CC2CCCN2C[C@H](Cc2ccc(O)cc2)N2C[C@H](Cc3ccc(O)cc3)N(CC3CCCCCC3)C2=S)cc1 (stereo partly specified),1,-13,4,0,-4,.,.,
CC1(c2ccccc2)NC(=O)N(CC(=O)Nc2ccc3c(c2)CCC3)C1=O (stereo unspecified),5,-2,-4,0,8.2*,-2,1,
Cc1ccccc1-n1c(SCC(=O)NC2CC2)nc2ccccc2c1=O,7,-2,-3,0,10*,0,0,
COCC(=O)OC1CCn2c1nc1c2C(=O)C(C)=C(NC(C)=O)C1=O (stereo unspecified),7,-17,-4,0,18*,16*,1,
Cn1c(CCC(=O)Nc2ccc(N3CCOCC3)cc2)nc(=O)c2ccccc21,2,0,-18,0,9.6*,-4,-1,
CC(Oc1cccc(Cl)c1)C(=O)Nc1nc(-c2ccccn2)cs1 (stereo unspecified),9,50*,1,0,7.1*,-1,1,
CC(C)OC(=O)CSc1nnc(Cc2ccccc2)n1C,2,9,12,-1,8.9*,-2,0,
COc1cc(C(=O)NCc2nnc(SCC(=O)Nc3cccc(C(F)(F)F)c3)o2)cc(OC)c1OC,-6,1,-2,0,-1,.,.,
COc1ccc(C(C)=O)cc1Cn1c(=O)cc(C)[nH]c1=O,-5,7,-5,0,3,.,.,
COc1ccc(/C=N/NC(=O)CC(=O)NCc2cccnc2)cc1[N+](=O)[O-],0,-1,1,0,-2,.,.,
Cc1ccc(-c2nnc(SCc3nc(N)nc(Nc4ccccc4C)n3)n2N)cc1,5,-1,-8,0,18*,0,-1,
SMILES,PKA-R2B activ,Cardio protect,PKA-R1A activ,Tb MetRS inh,Rin1-Abl PPI inh,Rin1 Abl conf,GFP quench-1,others
COc1ccc2[nH]c3nc(SCC(=O)Nc4cccc(NC(C)=O)c4)nnc3c2c1,-2,4,-3,4,-8,.,.,
COc1ccc(NC(=O)CSc2nc3ncccc3[nH]2)cc1OC,-22,-4,-7,5,-2,.,.,
COC(=O)c1ccc(Cn2cnc3c(sc4nc(N5CCOCC5)c5c(c43)CCCC5)c2=O)o1,10,-9,1,0,8.7*,7.1*,-1,
COC(=O)CCCCC1SCC2NC(=O)NC21 (stereo unspecified),-4,-2,-9,-1,12*,16*,0,
Cn1cnc2c1c(=O)n(Cc1ccc(F)cc1Cl)c(=O)n2C,-4,-9,0,-1,7.6*,5,1,
COc1ccc(NC(=O)Cn2nnc(C(=O)Nc3ccc(F)c(Cl)c3)c2N)cc1,-9,-2,-18,0,-1,.,.,
COc1ccc(OC)c(CCNC(=O)Cc2ccc(NC3=NC4CS(=O)(=O)CC4S3)cc2)c1 (stereo unspecified),1,2,2,0,11*,13*,-1,
O=C(NCCOc1ccccc1)C1CCC(=O)N(CCCN2CCOCC2)C1 (stereo unspecified),-2,-2,7,-1,2,.,.,
C=C(c1ccc2nc(NC(=O)OC)[nH]c2c1)c1cccs1,8,-7,6,0,0,.,.,
O=C1C=CC2=C3c4cc(O)c(O)cc4CC3(O)COC2=C1O (stereo unspecified),-4,0,2,-2,67*,73*,45*,
OCC1OC(n2cnc3c(NCc4ccccc4O)ncnc32)C(O)C1O (stereo unspecified),-11,2,5,0,20*,17*,-1,GFP quench dose=>67
COCCCNc1nc2ccccc2nc1NS(=O)(=O)c1cccs1,8,3,3,0,14*,-3,0,
Cc1ccsc1C(=O)NNC(=O)c1ccc(NS(=O)(=O)c2cccs2)cc1,6,-2,0,0,10*,-1,-1,
Cc1ccc(SCc2cc(=O)c3c(=O)n(-c4ccccc4)[nH]c3[nH]2)cc1,3,5,-12,-1,4,.,.,
CCn1c(CCc2ccccc2)nnc1SCC(N)=O,2,3,1,1,6.9*,-1,1,

# Screening data from PubChem.
